Test results from ChEMBL document CHEMBL2176901, “Pyrrolo[3,4-h]quinolinones a new class of photochemotherapeutic agents” (Bioorg Med Chem, 2011).
pIC50: −log10 of the molar value. Calls of active or inactive are those of the source. No cut-off for these calls is given here.

Experiments:
HL-60 = experiment: Phototoxicity in 3.75 J/cm'2 UV-A irradiated human HL60 cells after 72 hrs by MTT assay; assay type: functional, cell-based; settings: HL-60, light or radiation study
Summary of the method: (§1)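 HL-60 and Jurkat (8×10³/well, RPMI-1640) and MCF-7, LoVo, NCTC-2544 (5×10³/well; DMEM or Ham's F12) preincubated 18 h at 37 °C, 5% CO₂. Compound in DMSO diluted in HBSS pH 7.2, 30 min at 37 °C, then UV-A at 2.5 or 3.75 J/cm². Medium replaced, 72 h incubation, MTT read-out. IC50 as mean ± SEM of three experiments.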

Jurkat [1] = experiment: Induction of apoptosis in 3.75 J/cm'2 UV-A irradiated human Jurkat cells assessed as necrotic cells at 5 uM after 24 hrs by Annexin-V-FITC and propidium iodide based flow cytometry (reference value: 4.2 %); assay type: functional
Jurkat [2] = experiment: Induction of apoptosis in UV-A irradiated human Jurkat cells assessed as loss of mitochondrial membrane potential after 6 hrs by cytofluorimetric analysis; assay type: functional, cell-based
Summary of the method: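 Jurkat cells 6, 12 and 24 h after UV-A (2.5 J/cm²) with compound, resuspended in HBSS with JC-1 (1 μg/ml). Green (FL1) and orange (FL2) fluorescence collected by flow cytometry, ≥10000 events; cells with monomeric JC-1 counted as collapsed potential. Mean ± SEM of three experiments.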

[3] = Drug uptake in cytoplasm of human NCTC-2544 cells at 10 uM after 2 hrs by fluorescence microphotography; assay type: ADME, cell-based; settings: nctc-2544, 2 h
Summary of the method: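 NCTC-2544 cells attached in Petri dishes, given compound at 10 μM for 2 h, washed with HBSS. Then 30 min with Rhodamine 123 (mitochondria), LysoTracker RED, CellMask Orange (plasma membrane) or ER-Tracker. Blue compound fluorescence overlaid on probe images by video-confocal microscopy.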

LoVo = experiment: Phototoxicity in 2.5 J/cm'2 UV-A irradiated human LoVo cells after 72 hrs by MTT assay; assay type: functional, cell-based; settings: light or radiation study; summary of the method: as §1
Jurkat [4] = experiment: Induction of lipid peroxidation in 2.5 J/cm'2 UV-A irradiated human Jurkat cells assessed as increase in TBARS formation after 24 hrs by thiobarbituric acid assay; assay type: functional, cell-based
Summary of the method: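 Lipid peroxidation measured as MDA–thiobarbituric acid adducts, with BHT added to samples; calibrated to a 1,1,3,3-tetraethoxypropane standard curve; protein by Peterson method.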

Nucleic Acid [5] = experiment: Induction of photo-induced supercoiled Escherichia coli pBR322 DNA damage at drug:DNA ratio of 1:3 by agarose gel electrophoresis in presence of DABCO; assay type: nucleic-acid assay
Summary of the method: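 Supercoiled pBR322 (100 ng) in 10 mM phosphate buffer pH 7.2 irradiated with UV-A (3.75 J/cm²) at [DNA]/[drug] 1/3, with additives, under nitrogen or in deuterated buffer as stated. Aliquots then incubated at 37 °C with Fpg or Endo III. Run on 1% agarose in TAE, 80 V for 2 h, stained with ethidium bromide; Form I/II fractions from band densitometry.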

Nucleic Acid [6] = experiment: Binding affinity to salmon testes DNA at drug/DNA ratio of 0.01 by linear dichroism analysis; assay type: nucleic-acid assay; settings: Salmonidae
Summary of the method: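 Flow linear dichroism in 10 mM phosphate buffer pH 7.2. Samples oriented in a rotating cylindrical cuvette (0.14 cm path, 800 rpm) at several drug/DNA ratios.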

Question: With `CCOC(=O)c1c2c(c(C)n1C)-c1c(cc(S(=O)(=O)c3ccccc3)c(=O)n1C)CC2` as the molecule, how does the pIC50 (HL-60) read?
Answer: Its pIC50 is 6.05.

Question: What about the Activity (Jurkat [1]) of the same molecule?
Answer: The Activity was 4.5%.

Question: And the Activity (Jurkat [2])?
Answer: The Activity was “Active”.

Question: What about the Drug uptake [3] of the same molecule?
Answer: Its Drug uptake is “Active”.

Question: What about the pIC50 (LoVo) of the same molecule?
Answer: The pIC50 was 6.15.

Question: And the Activity (Jurkat [4])?
Answer: The Activity was “Dose-dependent effect”.

Question: What about the Activity (Nucleic Acid [5]) of the same molecule?
Answer: Its Activity is “inactive”.

Question: And the Activity (Nucleic Acid [6])?
Answer: The Activity was “inactive”.
